# Screens (PubChem)
# Sampled rows, rich in hits. Any-hit rate of the full collection: about 3.7%.
# KCNQ1 inh: human KCNQ1 channel inhibition | CHO-K1 KCNQ1, FluxOR thallium flux fluorescence; active compounds read high | B-score at 10 µM | hit rate 1.3% among 310,000;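 active means compounds whose thallium flux B-score, printed positive for inhibition, exceeds three library SD while starting fluorescence stays within three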;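 further: channel opened by potassium depolarization with thallium stimulus after 20 min compound exposure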
# KCNK9 block: human KCNK9 channel inhibition; Q9NPC2; HEK293 KCNK9, FluxOR thallium flux fluorescence; active compounds read low; B-score at 10 µM; hit rate 1.2% among 310,000; AID 488922;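 active means ratio B-score over 3 SD below the library mean, with starting fluorescence within 5 SD of its mean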;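 further: negative B-score means less thallium flux so channel inhibition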
# Target sequence (Q9NPC2 whole entry, looked up): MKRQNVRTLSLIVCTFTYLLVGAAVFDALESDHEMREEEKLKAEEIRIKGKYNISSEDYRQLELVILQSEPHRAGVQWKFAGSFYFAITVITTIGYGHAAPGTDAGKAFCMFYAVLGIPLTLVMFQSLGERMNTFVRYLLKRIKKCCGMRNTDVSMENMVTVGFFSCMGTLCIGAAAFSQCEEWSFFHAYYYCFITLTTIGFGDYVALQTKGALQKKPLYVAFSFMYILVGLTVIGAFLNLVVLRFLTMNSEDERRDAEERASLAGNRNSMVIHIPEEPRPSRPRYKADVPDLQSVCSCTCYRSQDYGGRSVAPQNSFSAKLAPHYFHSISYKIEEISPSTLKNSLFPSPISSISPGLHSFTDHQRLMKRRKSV
# KCNK3 inh: human KCNK3 channel inhibition, primary screen; O14649; CHO-KCNK3 thallium flux, FluxOR fluorescence; active compounds read low; B-score at 10 µM; hit rate 0.84% among 340,000; AID 602410;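 active means B-score under library mean minus 4 SD, starting fluorescence ratio at most library mean plus 5 SD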;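 further: more negative B-score means stronger inhibition of thallium flux through KCNK3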
# Target sequence (O14649 whole entry, looked up): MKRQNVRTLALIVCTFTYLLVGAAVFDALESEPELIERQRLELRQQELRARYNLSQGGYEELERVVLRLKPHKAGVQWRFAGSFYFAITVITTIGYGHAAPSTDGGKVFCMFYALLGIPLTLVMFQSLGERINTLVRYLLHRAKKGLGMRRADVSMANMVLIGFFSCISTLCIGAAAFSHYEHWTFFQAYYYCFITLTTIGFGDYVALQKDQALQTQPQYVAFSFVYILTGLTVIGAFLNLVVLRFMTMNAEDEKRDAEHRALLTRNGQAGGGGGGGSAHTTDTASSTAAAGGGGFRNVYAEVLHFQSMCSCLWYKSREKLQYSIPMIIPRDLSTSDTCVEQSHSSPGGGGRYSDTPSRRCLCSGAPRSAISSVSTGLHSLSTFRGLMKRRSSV
# KCNQ1 act: potentiates or activates the human KCNQ1 potassium channel. P51787. CHO-K1 KCNQ1, thallium flux FluxOR fluorescence; active compounds read high. B-score at 10 µM. hit rate 0.35% among 310,000;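 active means fluorescence ratio B-score, a plate-corrected score, at least three library SD, with initial intensity B-score within 5 SD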
#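 Assay system: CHO-K1 cells stably expressing KCNQ1; Medium: assay buffer with matched DMSO; Also added: K+/Tl+ depolarizing stimulus; Dosing: single dose; Timing: dye 90 min, compound 20 min, room temperature; Measured by: kinetic FluxOR thallium fluorescence, 10-s 1-Hz baseline, 110-s post-stimulus read; Read-out: peak-minus-minimum fluorescence over initial fluorescence, negative-control normalized, B-scored.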
# Kir21 inh: blocks the mouse Kir2.1 inward-rectifier potassium channel | HEK293-Kir2.1, FluxOR thallium flux fluorescence; active compounds read low | hit rate 0.85% among 310,000 | B-score at 10 µM;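 active means fluorescence ratio B-score at or below minus 3 SD of library scores, with starting-brightness B-score within 2 SD, cut at about -4.2 in these data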;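 further: channel flux triggered by added potassium and thallium sulfate stimulus; B-score of peak minus minimum fluorescence over baseline after thallium stimulus; more negative B-score means stronger Kir2.1 block with less thallium influx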
# hERG protect: hERG (human) protection from proarrhythmic block; hit rate 0.51% among 310,000; activation (rescue from dofetilide block), less the hit threshold, % at 10 µM; Q12809; CHO-hERG, FluxOR thallium flux, dofetilide IC70 present;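 active means activation above the mean of controls blocked by dofetilide plus 5 SD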;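 further: thallium influx through hERG after potassium depolarization seen as dye fluorescence rise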
# KCNQ1 block val: human KCNQ1 channel inhibition, validation assay. shares compounds with KCNQ1 inh. hit rate 93% among 1,600. AID 588353. inhibition, % at 10 µM. KCNQ1 cell line, FluxOR thallium flux fluorescence;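 active means primary screen active, with duplicate mean exceeding buffer control mean plus 3 SD of buffer wells, cut at about 28% in these data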
# CHO Tl flux: KCNQ1 inhibitor counter-screen hit in parental CHO cells. parental CHO-K1, FluxOR thallium flux fluorescence ratio; active compounds read low; zero means no signal rise above baseline. fluorescence ratio (Tl flux) at 10 µM. AID 588366. hit rate 21% among 1,600. shares compounds with KCNQ1 inh;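 active means mean of duplicate thallium-flux fluorescence ratios in parental host cells more than 5 SD below the buffer control mean, cut at about 0.38 in these data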;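 further: ratio is peak minus minimum fluorescence divided by baseline fluorescence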
# KCNQ1 APC inh: blocks human KCNQ1 current in automated patch clamp | shares compounds with KCNQ1 inh | KCNQ1-CHO cells | calls only at 10 µM | hit rate 20% among 490 | AID 624120;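 active means KCNQ1 current drop exceeding 3 SD of negative control wells, seen in both duplicate runs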;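 further: steady state current during a 2 s step from -80 to +40 mV; negative values mean current inhibition and positive values mean potentiation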
# KCNQ2 inh: KCNQ1 inhibitor that also blocks rat KCNQ2 channel. shares compounds with KCNQ1 inh. inhibition, % at 10 µM. AID 651746. KCNQ2 cells, FluxOR thallium flux fluorescence. hit rate 71% among 1,600;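 active means mean percent inhibition of the KCNQ2 thallium signal more than 5 SD above the buffer-only control wells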;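 further: KCNQ2 expressed in CHO cells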
# KCNQ1-KCNE1 inh: KCNQ1 inhibitor that also blocks human KCNQ1/KCNE1 channel; inhibition, % at 10 µM; KCNQ1/KCNE1 cells, FluxOR thallium flux fluorescence; shares compounds with KCNQ1 inh; AID 652147; hit rate 77% among 1,600;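 active means mean percent inhibition of duplicate wells above the buffer-only control mean plus 3 SD of those controls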
# A number is an active result; - = inactive; . = no result shown; + = active, no number.
SMILES,KCNQ1 inh,KCNK9 block,KCNK3 inh,KCNQ1 act,Kir21 inh,hERG protect,KCNQ1 block val,CHO Tl flux,KCNQ2 inh,KCNQ1-KCNE1 inh,others
Cc1onc(-c2c(F)cccc2Cl)c1C(=O)ONC(=O)c1ccccc1,-,-,-,-,-,-,.,.,.,.,
COc1ccccc1N1CCN(CC(=O)Nc2ccccc2C(=O)NC(C)c2ccccc2)CC1 (stereo unspecified),.,.,-,.,.,.,.,.,.,.,
Cc1cc2c(cc1C)N(C(=O)CCl)CCN2C(=O)CCl,.,.,-,.,.,.,.,.,.,.,
O=C(c1ccc2c(c1)OCO2)C1CCCN(Cc2cccc(C(F)(F)F)c2)C1 (stereo unspecified),7,-,-,-,-,-,88.0,-,96.0%,97.0%,KCNQ1 APC inh=-
CCOC(=O)c1ccc(NC(=O)c2cccc(S(=O)(=O)N3c4ccccc4CC3C)c2)s1 (stereo unspecified),7,-,-,-,-,-,89,-,-,110%,KCNQ1 APC inh=-
Clc1cccc(-c2cc3nc4c(c(N5CCOCC5)n3n2)CCCC4)c1,6,-,-9.1,-,-,-,101,-,78%,117%,
CN(Cc1ccc(F)cc1)C(=O)c1cccc(S(=O)(=O)N2CCN(c3ccccc3)CC2)c1,7,-,-,-,-,-,76,-,70%,-,
CN1C(=O)NC(c2ccccc2[N+](=O)[O-])C2=C1CC(C)(C)CC2=O (stereo unspecified),-,-,-,-,-,-,.,.,.,.,
CCOC(=O)Cc1csc2nc(-c3ccccc3)nn12,-,-,-,-,-,-,.,.,.,.,
CCOc1cc(C)c(Cl)cc1S(=O)(=O)n1ccnc1,-,-,-,-,-,-,.,.,.,.,
COc1ccccc1-c1c(C)nn2c(N3CCCCCC3)cc(C)nc12,8,-,-,-,-,-,-,-,84.7%,-,
Cc1ccc(NC(=O)c2ccc(Cl)c(S(=O)(=O)N3CCCCC3)c2)nc1,.,.,-,.,.,.,.,.,.,.,
COc1ccccc1Oc1ccc(Oc2ccccc2OC)cc1,7,-,-,-,-,-,126,0.36,125%,108%,
O=C(CCCc1c[nH]c2ccccc12)NCC1COc2ccccc2O1 (stereo unspecified),10,-,-,-,-,-,62,-,74%,78%,
COc1ccc(OC)c(N(CC(=O)Nc2cccc3ccccc23)S(C)(=O)=O)c1,-,-,-,-,-,-,.,.,.,.,
O=C(Nc1nc(-c2ccccc2)c(C(=O)c2ccccc2)s1)c1ccc(S(=O)(=O)N2CCCCC2)cc1,8,-,-,-,-,-,83,-,-,112%,
O=C(c1cc(-c2ccco2)on1)N1CCN(C(c2ccccc2)c2ccccc2)CC1,8,-,-,-,-,-,124,-,96%,142%,
COc1ccc(/C=N/NC(=O)CC#N)cc1Oc1nc(Cl)ncc1F,-,-,-,-,-,-,.,.,.,.,
COc1ccc(C/C(N)=N/OC(=O)COc2ccccc2C)cc1,-,-,-,-,-,-,.,.,.,.,
CCCCOc1ccc(Cc2c(Cl)nc(SC)nc2N2CCOCC2)cc1,7,-,-,-,-,-,63,-,102%,68%,
O=C1CCCN1CCC1CCN(C2CC(=O)N(c3ccc(Cl)cc3)C2=O)CC1 (stereo unspecified),-,-,-,-,-,-,.,.,.,.,
CC(Sc1ccc(Cl)cc1)C(=O)Nc1ccc2c(c1)OCO2 (stereo unspecified),-,-,-,-,-,-,.,.,.,.,
Cc1nnsc1SCCNC(=O)Nc1ccc(Cl)cc1,7,-,-,-,-,-,67,-,-,36%,
CCCCCCn1c(=O)[nH]c2c(c1=O)CCC2,-,-,-,-,-,-,.,.,.,.,
N#CCC(=O)Nc1ccc(C(=O)OC(C(=O)Nc2cc(C(F)(F)F)ccc2Cl)c2ccccc2)cc1 (stereo unspecified),-,-,-,-,-,-,.,.,.,.,
SMILES,KCNQ1 inh,KCNK9 block,KCNK3 inh,KCNQ1 act,Kir21 inh,hERG protect,KCNQ1 block val,CHO Tl flux,KCNQ2 inh,KCNQ1-KCNE1 inh,others
CCC(=O)NN1CCc2cc3ccc(C)cc3nc21,-,-,-,-,-,-,.,.,.,.,
O=C(Nc1ccc(N2CCN(C(=O)c3ccco3)CC2)c(Cl)c1)c1cc2ccccc2o1,6,-,-,-,-,-,78.5,-,108.3%,142.0%,
Cc1cccc(NC(=O)c2cc3n(n2)C(C(F)(F)F)CC(c2ccc4c(c2)OCO4)N3)c1 (stereo unspecified),8,-,-,-,-,-,126,-,104%,94%,KCNQ1 APC inh=-
COc1ccccc1NS(=O)(=O)c1cccc(-n2c(O)c(C=Nc3ccccc3C(=O)O)c3ccccc3c2=O)c1,-,-,-,-,-,-,.,.,.,.,
Cc1onc(-c2c(F)cccc2Cl)c1C(=O)Nc1nnc(-c2ccccc2)s1,-,-,-,-,-,-,.,.,.,.,
COc1cc(OC)c(C(=O)NC23CC4CC(CC(C4)C2)C3)cc1OC,-,-,-,-,-,-,.,.,.,.,
CC1(c2ccc(OC(F)F)cc2)NC(=O)N(CC(=O)N2c3ccccc3NC(=O)C2(C)C)C1=O (stereo unspecified),.,.,-,.,.,.,.,.,.,.,
Cc1ccc(-c2nc(CS(=O)(=O)CC(=O)NCCN3CCCC3)c(C)o2)cc1,-,-,-,-,-,-,.,.,.,.,
CN(c1cccc(NC(=O)Nc2cccc(Cl)c2)c1)S(C)(=O)=O,16,-,-,-,-,-,93.0,-,122.7%,82.5%,
S=C(NCc1ccc(Cl)cc1Cl)NC1CCCCC1,7,-,-,-,-,-,152,-,65%,-,KCNQ1 APC inh=+
c1ccc(-c2noc(-c3ccccc3-c3ccccc3)n2)cc1,7,-,-,-,-,-,133.0,-,115.3%,193.5%,KCNQ1 APC inh=-
CC12CC3(C)CC(C)(C1)CC(C(=O)NC(=S)N1CCOCC1)(C2)C3,8,-,-,-,-,-,53,-,-,44%,
CCOC(=O)c1ccc(NCC(O)COc2ccccc2)cc1 (stereo unspecified),-,-,-,-,-,-,.,.,.,.,
CC(C)(C)[C@@H]1COC(=O)[C@H](Cc2ccc(F)cc2)C/C=C\C[C@@H](CC(=O)N(CCO)Cc2ccccc2)C(=O)N1,.,.,-,.,.,.,.,.,.,.,
CSc1cccc(NC(=S)N(CCC(C)C)C(C)c2ccncc2)c1 (stereo unspecified),-,-,-,-,-,-,.,.,.,.,
COc1ccc(S(=O)(=O)N2CCCCC2)cc1NC(=O)CCOc1cc(C)ccc1C,.,.,-,.,.,.,.,.,.,.,
